OX1R antag-1 = OX1R (HCRTR1) antagonists, primary screen, fluorescence, CHO/OX1R cells, Fluo-8 calcium, orexin A. inhibition, % at 5 µM. AID 434989, 2010. Fluo-8 calcium fluorescence. actives 0.43% (n = 330,000);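 active means inhibition above its plate's threshold, mean inhibition of all tested compounds on the plate plus 3 SD, cut at about 37% in these data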;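 further: 0% = orexin A challenge wells and 100% = SB-334867-A antagonist wells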
GalR3 antag = GalR3 antagonists in HEK293 cells, primary screen, cell-based, fluorescence readout; Galanin receptor type 3 (Homo sapiens), O60755; HEK293 GalR3-CNG cAMP membrane potential fluorescence; galR3 body fused to GalR1 C-terminus; inhibition, % at 3 µM; actives 0.44% (n = 360,000);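 active means inhibition above the screen-wide average plus 3 SD, cut at about 13% in these data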;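 further: forskolin and galanin both at EC90 stimulate the cells; cAMP rise reported by CNG channel membrane potential dye signal; 0% = forskolin plus galanin with DMSO and 100% = forskolin alone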
CHO parental Ca = ATP-evoked calcium signal inhibitors, parental CHO, primary screen, counter-screen for OX1R antagonist project, cell-based, fluorescence, Fluo-8 calcium dye | actives 0.63% (n = 330,000) | inhibition, % at 5.6 µM | AID 463079, 2010 | parental CHO-K1, ATP-induced calcium, Fluo-8 fluorescence;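 active means inhibition above that plate's mean sample inhibition plus 3 SD, cut at about 26% in these data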;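 further: 0% = ATP-challenged DMSO wells and 100% = DMSO wells without ATP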
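Measured by: calcium-sensitive Fluo-8 fluorescence / Test system: CHO parental line / Controls: ATP-challenged DMSO wells low, unchallenged DMSO wells high / Measure: % inhibition / Compound: single nominal dose of 5.6 µM per compound / Replicates: single well per compound, no replicates / Reagent: ATP as calcium-mobilizing challenge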
GPR7 antag = GPR7 receptor antagonists, primary screen, cell-based, fluorescence, single concentration. Neuropeptides B/W receptor type 1 (Homo sapiens), P48145. GPR7-expressing cells, fluorescence antagonist assay. inhibition, % at 4.4 µM. actives 1.1% (n = 290,000). AID 1861, 2009; in the data active means inhibition above about 16%, passing the limit was not always enough;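 further: cells stimulated with the agonist NPW; 0% = agonist with vehicle and 100% = vehicle without agonist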
Target sequence (P48145 whole entry, looked up): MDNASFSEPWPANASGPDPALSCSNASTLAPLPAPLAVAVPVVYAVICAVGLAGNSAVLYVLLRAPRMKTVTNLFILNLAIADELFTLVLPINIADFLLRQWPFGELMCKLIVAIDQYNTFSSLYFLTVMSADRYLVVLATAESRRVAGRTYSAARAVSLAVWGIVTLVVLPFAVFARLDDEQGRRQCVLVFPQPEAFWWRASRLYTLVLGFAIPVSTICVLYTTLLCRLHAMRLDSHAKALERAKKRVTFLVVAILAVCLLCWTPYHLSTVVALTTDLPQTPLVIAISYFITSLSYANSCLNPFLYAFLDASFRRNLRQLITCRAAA
OX1R antag-2 = antagonists of human orexin 1 receptor (OX1R) | Orexin/Hypocretin receptor type 1 (Homo sapiens), O43613 | OX1R-expressing cells, FRET antagonist read-out | inhibition, % at 6.6 µM | actives 1.8% (n = 330,000) | AID 485270, 2010; in the data active means inhibition mostly above about 38%, no sharp cut-off; inactive means mostly below about 40%;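 further: 0% = agonist challenge alone and 100% = reference antagonist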
* hit, by the source's call; . = no result given. This is a sample that favours compounds with a hit; in the whole collection about 3.1% have one here.

SMILES	OX1R antag-1	GalR3 antag	CHO parental Ca	GPR7 antag	OX1R antag-2
O=C(NCc1ccc(F)cc1)C(=O)NCC(c1ccco1)N1CCOCC1 (stereo not given)	-13	-7	-19	-2	4
O=C(c1ccc(-n2cncn2)c([N+](=O)[O-])c1)N1CCN(S(=O)(=O)c2cccc(F)c2)CC1	-15	-2	-13	.	27
Cc1cc(NC(=O)c2ccc(-c3ccccc3[N+](=O)[O-])o2)no1	-11	1	1	.	27*
O=C(NC(=S)NCC1CCCO1)C(c1ccccc1)c1ccccc1 (stereo not given)	-29	5	-12	-14	4
O=C(NCc1cccnc1)/C(=C\c1ccc(-c2ccc(Br)cc2)o1)S(=O)(=O)c1ccccc1	-19	0	-18	23*	21
CC(=O)Nc1cccc(NC(=O)CSc2ncc(-c3ccccc3)[nH]2)c1	10	-5	8	-9	53*
Cc1cccn2c(=O)c3cc(C(=O)NCc4cccnc4)c(=N)n(CC4CCCO4)c3nc12 (stereo not given)	-19	-5	-3	-6	70*
Cc1ccc(S(=O)(=O)Nc2cccc(Cl)c2)cc1NC(=O)c1cccnc1	-13	5	-9	-6	10
Cc1cn2c(N)c(/C=C3\C=Nc4ccccc43)c(=O)nc2s1	-11	-2	-9	9	45*
CCOC(=O)[C@H]1[C@H]2COc3ccc(Br)cc3[C@@H]2N2C(=O)CN(Cc3ccco3)C(=O)[C@@]12C	-26	4	-24	.	4
OC(c1cc(C(F)(F)F)nc2c(Cl)cc(Cl)cc12)C1CCCCN1 (stereo not given)	-13	-14	3	45*	8
COc1ccc(NC(=O)CSc2nnc(-c3cc(C)[nH]n3)n2N)cc1	0	3	-4	-12	-2
C=CCSc1nnc(-c2cc3c(C(F)(F)F)nn(C)c3s2)n1C	2	-8	1	7	18
O=C(CN1C(=O)/C(=C/c2ccc(C(F)(F)F)cc2)Sc2ccccc21)NCCCN1CCOCC1	-15	-5	-16	10	-8
C#CCn1cc(/C=N/NC(=O)c2cc3ccccc3o2)c2ccccc21	-1	2	-6	-5	72*
O=[N+]([O-])c1cc(-c2ncccn2)cs1	4	-3	-1	-9	51*
O=C(NC1CCN(Cc2ccc(Cl)cc2)CC1)c1cn(-c2ccccc2)nc1-c1cccnc1	-25	-6	-26	.	1
COc1cc2c(cc1OC)CN(c1ccc3ccccc3n1)CC2	-10	-10	-15	29	73*
O=C1N=c2ccc(Br)cc2=C1c1sc(=O)[nH]c1O	-21	.	3	9	42*
COc1cccc(-c2nc(CS(=O)(=O)CC(=O)Nc3cccc(C(C)=O)c3)c(C)o2)c1	0	-4	-32	-7	48*
COc1cccc(-c2nn(C)c3sc(C(=O)NCc4ccc(C)o4)cc23)c1	-25	-3	-22	-14	72*
COC(=O)c1ccc(NC(=O)c2sc3nc(-c4ccccc4)cn3c2C)cc1	-27	-4	7	-13	11
COc1ccc2c(c1)C(C)=CC(C)(C)N2S(=O)(=O)c1ccc(Br)cc1	-12	-7	-6	29*	4
O=C(Nc1ccc2ccccc2n1)c1ccccc1	-9	-8	-7	-1	2
CN1/C(=C\C(=O)c2ccco2)C(C)(C)c2ccccc21	21	-6	71*	24	33
COc1ccc(CCn2c(=N)c(C(=O)NCc3ccco3)cc3c(=O)n4ccccc4nc32)cc1OC	.	6	.	.	.
CCc1cccc(N(C(=O)c2csnn2)C(C(=O)NC(C)(C)C)c2ccncc2)c1 (stereo not given)	-21	-2	-10	-6	17
Cn1ccc(C(=O)Nc2sc3c(c2C(N)=O)CCCCC3)n1	-15	2	-3	3	18
COc1ccc2cc3cc(C(=O)NCCN4CCN(Cc5ccccc5)CC4)oc3nc2c1	-38	-7	-33	-1	61

High-throughput results: PubChem, The Scripps Research Institute Molecular Screening Center
